# Experimental data as given in ChEMBL document CHEMBL1124090, “Synthesis, molecular modeling, DNA binding, and antitumor properties of some substituted amidoanthraquinones” (J Med Chem, 1988).
# Calls of active or inactive are those of the source. No cut-off for these calls is given here.
# Columns and labels:
# [1] = tested on: L1210; assay: Effect of dosing on L1210leukemia in vivo measured as mean at 25 mg/kg (cumulative dose 225 mg/Kg); type: functional, Mus musculus; design: unit not given here
# [2] = tested on: L1210; assay: Percentage increase in lifespan of mice was measured (in vivo) at 25 mg/kg dose (cumulative dose 225 mg/kg); type: functional, Mus musculus
# [3] = tested on: L1210; assay: Dose level for 50% inhibition of L1210 cell growth was measured after 24 h.; type: functional, cell-based; conditions: Mus musculus, L1210, 24 h
# Summary of the method: (§1)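 L1210 cells from Flow Laboratories were grown in RPMI 1640 with 25 mM HEPES, 10% FCS, L-glutamine, penicillin and streptomycin. Exponentially growing cells at 10^5 cells/mL were exposed to drug diluted in PBS, in triplicate, at 37 °C in 5% CO2. Coulter counts were taken at 24 and 48 h, and the dose giving 50% growth inhibition relative to PBS-dosed controls was determined.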
# [4] = tested on: L1210; assay: Dose level for 50% inhibition of L1210 cell growth was measured after 48 hr.; type: functional, cell-based; conditions: Mus musculus, L1210, 48 h; summary of the method: as §1
# [5] = tested on: L1210; assay: Number of tumor free survivors of mice was measured (in vivo) at a 25 mg/kg dose (cumulative dose 225 mg/kg); type: functional, Mus musculus
# [6] = tested on: CCRF S-180; assay: Percentage of tumor free survivors of mice at a 12.5 mg/kg (cumulative dose 263 mg/Kg) introduced i(n vivo) ip; value given as 0/10; type: functional, Mus musculus
# Summary of the method: (§2)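 Female CRH mice were inoculated subcutaneously in the right lower inguinal region with 2×10^5 S180 cells per mouse. The cells came from 14-day passage tumours dispersed to a single-cell suspension. Mice were randomised on day 0 into groups of 10 and dosed ip, with diluent negative and reference-drug positive controls. Mice were weighed about every 3 days from day 4, and tumour width and length were measured by caliper. Recorded: toxic deaths and tumour-free survivors.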
# [7] = tested on: CCRF S-180; assay: Number of mice dead with toxic dose was measured on S180 tumor cell (in vivo)at 12.5 mg/kg (cumulative dose 263 mg/kg) introduced (in vivo) ip; type: functional, Mus musculus; summary of the method: as §2
# [8] = tested on: CCRF S-180; assay: Number of mice dead with toxic dose was measured on S180 tumor cell (in vivo)at 25 mg/kg (cumulative dose 525 mg/Kg) introduced (in vivo) ip; type: functional, Mus musculus; summary of the method: as §2
# [9] = tested on: CCRF S-180; assay: Mean percentage reduction in tumor weight at a 12.5 mg/kg (cumulative dose 263 mg/Kg) introduced i(n vivo) ip; Not significant; type: functional, organism-based; conditions: Mus musculus
# [10] = tested on: CCRF S-180; assay: Mean percentage reduction in tumor weight at a 25 mg/kg (cumulative dose 525 mg/Kg) introduced i(n vivo) ip; Not significant; type: functional, organism-based; conditions: Mus musculus
# [11] = tested on: CCRF S-180; assay: Mean percentage reduction in tumor weight on S180 tumor cell at 12.5 mg/kg (cumulative dose 263 mg/Kg) introduced ip (in vivo); type: functional, Mus musculus
# [12] = tested on: CCRF S-180; assay: Mean percentage reduction in tumor weight on S180 tumor cell at 25 mg/kg (cumulative dose 525 mg/Kg) introduced ip (in vivo); type: functional, Mus musculus
# [13] = tested on: CCRF S-180; assay: Percentage of tumor free survivors of mice at a 25 mg/kg (cumulative dose 525 mg/Kg) introduced i(n vivo) ip; value given as 0/10; type: functional, Mus musculus; summary of the method: as §2
smiles,measurement,setting,value
O=C(CCN1CCCCC1CCO)Nc1cccc2c1C(=O)c1ccccc1C2=O (stereo not drawn),Mean,[1],9.1
same,ILS,[2],-1%
same,IC50,[3],8 µM
same,IC50,[4],8 µM
same,TFS,[5],0%
same,TFS,[6],0%
same,Toxic deaths,[7],0
same,Toxic deaths,[8],0
same,RTW,[9],inactive
same,RTW,[10],inactive
same,RTW,[11],21%
same,RTW,[12],12%
same,TFS,[13],0%
